Test results reported in article PMC8427777 (ACS Omega, 2021).
“Also recorded” adds a separate entry of the source. Read-outs that look alike come from different tables or passages of the source. acyl = not defined here

Columns and labels:
C5a = assay: Effect of prednisone on SR3–C5a interaction by CD; format: binding, human; details: 0.5 μM PDN, 0.35 μM SR3, 0.1 μM C5a, PBS, 25 °C; preliminary
recombinant human C5a [1] = target: T1, recombinant human C5a (Homo sapiens, UniProt P01031); assay: Two-site fluorescence study: ECL2 peptide; format: binding; details: 0.5–1 μM SR1
T1 sequence (P01031 678-751 limits assumed): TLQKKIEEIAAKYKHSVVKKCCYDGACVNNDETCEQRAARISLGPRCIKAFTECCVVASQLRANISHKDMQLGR
In short: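 Two-site fluorescence: 0.1 μM C5a was preincubated with 0.5 μM NT-peptide and titrated with 0–1 μM ECL2 peptide. Readings were taken in 1× PBS (pH ∼ 7.4) at 25°C, with excitation at 278–280 nm, emission at 290–450 nm and 5 nm slits. Three scans were averaged and the free-peptide signal was subtracted.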

recombinant human C5a [2] = target: T1, recombinant human C5a; assay: Two-site CD study: ECL2 peptide; format: binding
In short: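 Two-site CD: 0.1 μM recombinant human C5a was preincubated with 0.5 μM NT-peptide, then titrated with 0–1 μM ECL2 peptide. Far-UV CD was run at 25°C in 1× PBS (pH ∼ 7.4), with at least three scans (1 s time constant, 1 nm step). Each sample was prepared and read separately, and the signal of the corresponding free peptides was subtracted.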

[3] = up to 100 μM, in solution; ref not given ("has been reported"); cited from earlier work
recombinant human C5a [4] = target: T1, recombinant human C5a; assay: CD titration of NT-peptides against recombinant human C5a; format: binding
In short: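 Far-UV CD at 25°C in filtered, degassed 1× PBS (pH ∼ 7.4). Recombinant human C5a was held at 0.1 μM and NT-peptides (native Met1-Lys28 sequence or mutants) at 0–1 μM. Samples were incubated ≥1 h at 4°C, each prepared and read separately, with at least three scans (1 s time constant, 1 nm step). Free-peptide signal was subtracted, and data were converted to mean residue ellipticity, normalized and fitted by nonlinear regression for affinity.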

[5] = Intrinsic tyrosine fluorescence of free peptides; format: physicochemical; details: at the working concentrations, 1× PBS pH ∼ 7.4, 25 °C
[6] = Conformational analysis of free peptides by CD; format: physicochemical; details: 1 μM, PBS pH ∼7.4, 25 °C; compared with SR3
recombinant human C5a [7] = target: T2, recombinant human C5a (human, UniProt P01031 678-751); assay: circular dichroism titration + other fluorescence titration
T2 sequence (looked up): T1 sequence (P01031 678-751 limits assumed)

recombinant human C5a [8] = target: T2, recombinant human C5a; assay: as above; remark: listed apart in the source
COVID-19 = details: anti-C5a antibody; cited from earlier work
C5aR1 = details: cited from earlier work

C[C@]12C=CC(=O)C=C1CC[C@@H]1[C@@H]2C(=O)C[C@@]2(C)[C@H]1CC[C@]2(O)C(=O)CO [PDN, prednisone]
response of PDN-preincubated C5a to SR3 compared to free C5a (C5a): comparatively weaker response

SR1: native ECL2 sequence of C5aR1 (Tyr174-Arg198), acylated and amidated, carrying Cys188/Ser mutation (acyl-YRVVREEYFPPKVLSGVDYSHDKRR-NH2; reading uncertain)
fluorescence response, C5a preincubated with SR3 or SR5 (recombinant human C5a [1]; 0.1 μM C5a + 0.5 μM SR3 or SR5): consistent with the observation made in the CD; also recorded: modest change in fluorescence intensity | fluorescence response, C5a preincubated with SR4 (recombinant human C5a [1]; 0.1 μM C5a + 0.5 μM SR4): quenched appreciably | CD response, C5a preincubated with SR3, 0.5 μM SR1 (recombinant human C5a [2]; 0.1 μM C5a + 0.5 μM SR3, PBS, 25 °C, 0.5 μM SR1): substantially enhanced the CD signal | CD response, C5a preincubated with SR3, 1 μM SR1 (vs 0.5 μM) (recombinant human C5a [2]; 0.1 μM C5a + 0.5 μM SR3, PBS, 25 °C, 1 μM SR1): did not change further | CD response, C5a preincubated with SR4 (recombinant human C5a [2]; 0.1 μM C5a + 0.5 μM SR4, compared to the C5a–SR3/C5a–SR5 system): relatively strong conformational response | CD signature of free ECL2 peptide [3]: twisted short-stranded β-hairpin-like conformation

SR4 (MASFNYTTPAYGHYAAKATLDLNTPVAK)
change of CD signal / conformation of C5a (recombinant human C5a [4]; 0.1 μM C5a, 0-1 μM peptide, PBS pH ∼ 7.4, 25 °C): robust conformational alteration | binding affinity toward C5a in words (recombinant human C5a [4]; CD and fluorescence titration studies taken together (A1 and A2)): could not be obtained reliably; also recorded: did not demonstrate a quantifiable binding affinity | intrinsic fluorescence [5]: very negligible | effect of alanine mutations on conformational ordering [6]: can potentially affect the overall conformational ordering

acyl-YRVVREEYFPPKVLSGVDYSHDKRR-NH2 (peptide, UniProt P21730 174-198, looked up, reading uncertain) [SR1, ECL2 peptide of C5aR1 (Tyr174-Arg198)]
binding result (recombinant human C5a [7]): binds

MDSFNYTTPDYGHYDDKDTLDLNTPVDK (peptide, UniProt P21730 1-28, looked up) [SR3, native NT-peptide of C5aR1 (Met1-Lys28)]
Kd (recombinant human C5a [8]): 126 to 193 nM

MDSFNATTPDAGHADDKDTLDLNTPVDK (peptide, UniProt P21730 1-28, looked up) [SR5, Tyr/Ala mutant NT-peptide of C5aR1 (Met1-Lys28)]
Kd (recombinant human C5a [8]): 105 to 123 nM

B1: Vilobelimab: anti-C5a antibody (antibody, chains of the INN, looked up, V domains shown)
VH: QVQLQQSGPQLVRPGTSVKISCKASGYSFTTFWMDWVKQRPGQGLEWIGRIDPSDSESRLDQRFKDRATLTVDKSSSTVYMQLSSPTSEDSAVYYCARGNDGYYGFAYWGQGTLVTVSS
VL: DIVLTQSPASLAVSLGQRATISCKASQSVDYDGDSYMKWYQQKPGQPPKLLIYAASNLQSGIPARFSGSGSGTDFTLNIHPVEEEDAATYYCQQSNEDPYTFGGGTKLEIK
outcome in COVID-19 treatment (COVID-19): favorable outcome

B2: C5a: cationic proinflammatory glycoprotein, complement anaphylatoxin; ligand of C5aR1 (protein)
chain: T1 sequence (P01031 678-751 limits assumed)
potency toward C5aR1 (C5aR1): nanomolar to picomolar potency | potency toward C5aR1 (C5aR1; native-like conditions): picomolar–nanomolar potency
